In ChEMBL document CHEMBL1146308 (Bioorg Med Chem, 2007):
Calls of active or inactive are those of the source. No cut-off for these calls is given here.

Experiments:
Acetylcholinesterase = target: T1, Acetylcholinesterase (Rattus norvegicus, UniProt P37136); test: Inhibition of AChE in rat cortex […]
T1 sequence (P37136 whole entry): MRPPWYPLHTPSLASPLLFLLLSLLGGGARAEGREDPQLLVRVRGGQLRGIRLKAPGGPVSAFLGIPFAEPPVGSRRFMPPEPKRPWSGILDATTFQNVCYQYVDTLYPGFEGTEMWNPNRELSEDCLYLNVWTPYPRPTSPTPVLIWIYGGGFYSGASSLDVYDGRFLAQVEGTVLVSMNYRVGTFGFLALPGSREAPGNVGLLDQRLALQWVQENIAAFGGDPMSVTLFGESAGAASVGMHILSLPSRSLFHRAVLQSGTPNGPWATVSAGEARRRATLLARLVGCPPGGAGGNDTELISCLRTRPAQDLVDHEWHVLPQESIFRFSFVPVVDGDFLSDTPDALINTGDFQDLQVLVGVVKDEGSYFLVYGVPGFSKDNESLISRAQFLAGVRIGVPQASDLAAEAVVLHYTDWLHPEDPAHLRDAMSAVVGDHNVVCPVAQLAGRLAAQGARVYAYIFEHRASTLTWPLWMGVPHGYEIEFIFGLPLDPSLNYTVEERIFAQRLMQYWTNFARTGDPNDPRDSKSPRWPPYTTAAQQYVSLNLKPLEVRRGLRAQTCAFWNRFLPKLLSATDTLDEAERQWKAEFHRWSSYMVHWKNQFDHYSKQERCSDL

Butyrylcholinesterase = Butyrylcholinesterase (Rattus norvegicus, UniProt Q9JKC1); test: Inhibition of BuChE in rat serum; type: cell-free
Summary of the method: (§1)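 Modified Ellman colorimetric cholinesterase assay. The AChE source was rat cortex homogenate and the BuChE source was rat serum. Inhibition was measured against each enzyme, and selectivity was taken as the BuChE IC50 over the AChE IC50.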

Rattus norvegicus = organism: Rattus norvegicus; test: Selectivity ratio of IC50 for rat BuChE to rat IC50 for AchE; summary of the method: as §1
Mus musculus = organism: Mus musculus; test: Neuroprotection against scopolamine-induced spartial performance deficits in mouse by water maze test; type: functional, organism-based
PC-12 [1] = test: Reduction of amyloid beta peptide-induced cytotoxicity in PC12 cells; type: functional, cell-based; details: Rattus norvegicus
PC-12 [2] = test: Inhibition of amyloid beta peptide-induced redox disequilibrium assessed as increase in GSHPx activity in PC12 cells; type: functional, cell-based; details: Rattus norvegicus
PC-12 [3] = test: Inhibition of amyloid beta peptide-induced redox disequilibrium assessed as decrease in SOD activity in PC12 cells; type: functional, cell-based; details: Rattus norvegicus
PC-12 [4] = test: Inhibition of amyloid beta peptide-induced redox disequilibrium assessed as decrease in MDA level in PC12 cells; type: functional, cell-based; details: Rattus norvegicus
PC-12 [5] = test: Inhibition of staurosporine-induced apoptosis in PC12 cells; type: functional, cell-based; details: Rattus norvegicus

Chain of Butyrylcholinesterase (Q9JKC1 whole entry): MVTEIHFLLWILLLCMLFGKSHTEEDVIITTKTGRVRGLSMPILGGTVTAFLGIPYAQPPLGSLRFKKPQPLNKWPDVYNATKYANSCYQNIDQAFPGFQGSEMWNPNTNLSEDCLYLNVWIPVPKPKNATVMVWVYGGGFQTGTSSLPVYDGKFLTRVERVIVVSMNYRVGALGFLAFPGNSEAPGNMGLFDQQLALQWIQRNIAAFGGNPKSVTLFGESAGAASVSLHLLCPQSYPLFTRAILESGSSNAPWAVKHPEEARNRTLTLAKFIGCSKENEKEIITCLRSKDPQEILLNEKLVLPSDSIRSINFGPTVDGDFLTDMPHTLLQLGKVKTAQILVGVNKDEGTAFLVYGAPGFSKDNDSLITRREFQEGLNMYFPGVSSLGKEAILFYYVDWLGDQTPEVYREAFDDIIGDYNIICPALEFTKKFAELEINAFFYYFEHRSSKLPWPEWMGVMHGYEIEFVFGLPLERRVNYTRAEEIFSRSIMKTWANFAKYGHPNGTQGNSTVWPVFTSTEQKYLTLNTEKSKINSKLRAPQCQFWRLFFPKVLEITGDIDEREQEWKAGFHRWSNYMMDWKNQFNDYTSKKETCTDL

Structure (SMILES) | IC50 (Acetylcholinesterase) [nM] | Ratio IC50 (Rattus norvegicus) | other results
CCCN(CCN1CCC[C@@H]2[C@H]3C=C(C)C[C@]21c1ccc(=O)[nH]c1C3)CCN1CCC[C@@H]2[C@H]3C=C(C)C[C@]21c1ccc(=O)[nH]c1C3 | 1010 |  | 
CC1=C[C@H]2Cc3[nH]c(=O)ccc3[C@@]3(C1)[C@@H]2CCCN3CCN(C)CCCCCCN(C)CCN1CCC[C@@H]2[C@H]3C=C(C)C[C@]21c1ccc(=O)[nH]c1C3 | 78.4 |  | 
CC1=C[C@H]2Cc3[nH]c(=O)ccc3[C@@]3(C1)[C@@H]2CCCN3C(=O)CN(C)CCN(C)CC(=O)N1CCC[C@@H]2[C@H]3C=C(C)C[C@]21c1ccc(=O)[nH]c1C3 | 1020 |  | 
CC1=C[C@H]2Cc3[nH]c(=O)ccc3[C@@]3(C1)[C@@H]2CCCN3C(=O)CN(C)CCCN(C)CC(=O)N1CCC[C@@H]2[C@H]3C=C(C)C[C@]21c1ccc(=O)[nH]c1C3 | 471 | 127 | IC50 (Butyrylcholinesterase): 60000 nM
CC1=C[C@H]2Cc3[nH]c(=O)ccc3[C@@]3(C1)[C@@H]2CCCN3C(=O)CN(C)CCCCCCCCN(C)Cc1ccc(F)cc1 | 56.5 |  | 
CC1=C[C@H]2Cc3[nH]c(=O)ccc3[C@@]3(C1)[C@@H]2CCCN3CCN(C)CCCN(C)CCN1CCC[C@@H]2[C@H]3C=C(C)C[C@]21c1ccc(=O)[nH]c1C3 | 416 |  | 
CC1=C[C@H]2Cc3[nH]c(=O)ccc3[C@@]3(C1)[C@@H]2CCCN3C(=O)CN(C)CCCCCCCCCCCCN(C)CC(=O)N1CCC[C@@H]2[C@H]3C=C(C)C[C@]21c1ccc(=O)[nH]c1C3 | 53.4 |  | 
CC1=C[C@H]2Cc3[nH]c(=O)ccc3[C@@]3(C1)[C@@H]2CCCN3CCN1CCN(CN2CCC[C@@H]3[C@H]4C=C(C)C[C@]32c2ccc(=O)[nH]c2C4)CC1 | 407 | 472 | IC50 (Butyrylcholinesterase): 192000 nM
COc1ccccc1CN(C)CCCCCCCCCCCCN(C)CC(=O)N1CCC[C@@H]2[C@H]3C=C(C)C[C@]21c1ccc(=O)[nH]c1C3 | 62.2 |  | 
CC1=C[C@H]2Cc3[nH]c(=O)ccc3[C@]3(C1)NCCC[C@H]23 |  | 12 | 
CC1=C[C@H]2Cc3[nH]c(=O)ccc3[C@@]3(C1)[C@@H]2CCCN3CCCN(C)CCCCCCCCN(C)CCCN1CCC[C@@H]2[C@H]3C=C(C)C[C@]21c1ccc(=O)[nH]c1C3 | 40.6 |  | 
COc1ccccc1CN(C)CCCCCCCCCCN(C)CC(=O)N1CCC[C@@H]2[C@H]3C=C(C)C[C@]21c1ccc(=O)[nH]c1C3 | 21.1 | 410 | IC50 (Butyrylcholinesterase): 8650 nM
CC1=C[C@H]2Cc3[nH]c(=O)ccc3[C@@]3(C1)[C@@H]2CCCN3C(=O)CCN1CCN(CCC(=O)N2CCC[C@@H]3[C@H]4C=C(C)C[C@]32c2ccc(=O)[nH]c2C4)CC1 | 170 |  | 
CC1=C[C@H]2Cc3[nH]c(=O)ccc3[C@@]3(C1)[C@@H]2CCCN3CCN1CCCN(CCN2CCC[C@@H]3[C@H]4C=C(C)C[C@]32c2ccc(=O)[nH]c2C4)CC1 |  | 573 | 
CC1=C[C@H]2Cc3[nH]c(=O)ccc3[C@@]3(C1)[C@@H]2CCCN3C(=O)CCN(C)CCCCCCN(C)CCC(=O)N1CCC[C@@H]2[C@H]3C=C(C)C[C@]21c1ccc(=O)[nH]c1C3 | 35.9 | 1890 | IC50 (Butyrylcholinesterase): 67900 nM
CC1=C[C@H]2Cc3[nH]c(=O)ccc3[C@@]3(C1)[C@@H]2CCCN3C(=O)CN(C)CCCCCCN(C)CC(=O)N1CCC[C@@H]2[C@H]3C=C(C)C[C@]21c1ccc(=O)[nH]c1C3 | 76.2 | 846 | IC50 (Butyrylcholinesterase): 64500 nM
CC1=C[C@H]2Cc3[nH]c(=O)ccc3[C@@]3(C1)[C@@H]2CCCN3C(=O)CCN1CCCN(CCC(=O)N2CCC[C@@H]3[C@H]4C=C(C)C[C@]32c2ccc(=O)[nH]c2C4)CC1 | 179 |  | 
CC1=C[C@H]2Cc3[nH]c(=O)ccc3[C@@]3(C1)[C@@H]2CCCN3C(=O)CN(C)CCCCCCCCN(C)Cc1ccccn1 | 41.2 |  | 
CC1=C[C@H]2Cc3[nH]c(=O)ccc3[C@@]3(C1)[C@@H]2CCCN3C(=O)CN(C)CCCCCCCCCCN(C)Cc1cccnc1 |  |  | IC50 (Butyrylcholinesterase): 12900 nM
CC1=C[C@H]2Cc3[nH]c(=O)ccc3[C@@]3(C1)[C@@H]2CCCN3C(=O)CN(C)CCCCCCCCCCN(C)Cc1ccncc1 | 50 |  | 
CC1=C[C@H]2Cc3[nH]c(=O)ccc3[C@@]3(C1)[C@@H]2CCCN3C(=O)CCN(C)CCCCCCCCN(C)CCC(=O)N1CCC[C@@H]2[C@H]3C=C(C)C[C@]21c1ccc(=O)[nH]c1C3 | 18.5 | 3400 | IC50 (Butyrylcholinesterase): 63000 nM

Structure (SMILES) | IC50 (Acetylcholinesterase) [nM] | Ratio IC50 (Rattus norvegicus) | other results
CC1=C[C@H]2Cc3[nH]c(=O)ccc3[C@@]3(C1)[C@@H]2CCCN3C(=O)CN1CCCN(CC(=O)N2CCC[C@@H]3[C@H]4C=C(C)C[C@]32c2ccc(=O)[nH]c2C4)CC1 | 204 | 838 | 
CC1=C[C@H]2Cc3[nH]c(=O)ccc3[C@@]3(C1)[C@@H]2CCCN3C(=O)CN1CCN(CC(=O)N2CCC[C@@H]3[C@H]4C=C(C)C[C@]32c2ccc(=O)[nH]c2C4)CC1 |  | > 157 | 
CC1=C[C@H]2Cc3[nH]c(=O)ccc3[C@@]3(C1)[C@@H]2CCCN3CCCN1CCN(CCCN2CCC[C@@H]3[C@H]4C=C(C)C[C@]32c2ccc(=O)[nH]c2C4)CC1 | 202 |  | 
CC1=C[C@H]2Cc3[nH]c(=O)ccc3[C@@]3(C1)[C@@H]2CCCN3C(=O)CN(C)CCCCCCCCCCCCN(C)Cc1ccc(F)cc1 | 309 |  | 
CC1=C[C@H]2Cc3[nH]c(=O)ccc3[C@@]3(C1)[C@@H]2CCCN3C(=O)CN(C)CCCCCCCCCCN(C)Cc1ccccn1 | 42 |  | 
CC1=C[C@H]2Cc3[nH]c(=O)ccc3[C@@]3(C1)[C@@H]2CCCN3C(=O)CCN(C)CCCCCCCCCCN(C)CCC(=O)N1CCC[C@@H]2[C@H]3C=C(C)C[C@]21c1ccc(=O)[nH]c1C3 | 11.8 | 5510 | Activity (Mus musculus): Active; IC50 (Butyrylcholinesterase): 65000 nM; Activity (PC-12 [1]): Active; Activity (PC-12 [2]): Active; Activity (PC-12 [3]): Active; Activity (PC-12 [4]): Active; Activity (PC-12 [5]): Active
CC1=C[C@H]2Cc3[nH]c(=O)ccc3[C@@]3(C1)[C@@H]2CCCN3C(=O)CN(C)CCCCCCCCN(C)CC(=O)N1CCC[C@@H]2[C@H]3C=C(C)C[C@]21c1ccc(=O)[nH]c1C3 | 50.8 | 1290 | IC50 (Butyrylcholinesterase): 65400 nM
CC1=C[C@H]2Cc3[nH]c(=O)ccc3[C@@]3(C1)[C@@H]2CCCN3CCCN(C)CCCCCCN(C)CCCN1CCC[C@@H]2[C@H]3C=C(C)C[C@]21c1ccc(=O)[nH]c1C3 | 33.6 |  | 
CC1=C[C@H]2Cc3[nH]c(=O)ccc3[C@@]3(C1)[C@@H]2CCCN3CCCN1CCCN(CCCN2CCC[C@@H]3[C@H]4C=C(C)C[C@]32c2ccc(=O)[nH]c2C4)CC1 | 332 |  | 
CCCN(CC(=O)N1CCC[C@@H]2[C@H]3C=C(C)C[C@]21c1ccc(=O)[nH]c1C3)CC(=O)n1c2c(ccc1=O)[C@@]13CC(C)=C[C@@H](C2)[C@H]1CCCN3 | 157 |  | 
CC1=C[C@H]2Cc3[nH]c(=O)ccc3[C@@]3(C1)[C@@H]2CCCN3C(=O)CN(CC(=O)N1CCC[C@@H]2[C@H]3C=C(C)C[C@]21c1ccc(=O)[nH]c1C3)C1CC1 | 1000 |  | 
CC1=C[C@H]2Cc3[nH]c(=O)ccc3[C@@]3(C1)[C@@H]2CCCN3CCN(CCN1CCC[C@@H]2[C@H]3C=C(C)C[C@]21c1ccc(=O)[nH]c1C3)C1CC1 | 695 |  | 
CC1=C[C@H]2Cc3[nH]c(=O)ccc3[C@@]3(C1)[C@@H]2CCCN3CCCN(C)CCCCCCCCCCN(C)CCCN1CCC[C@@H]2[C@H]3C=C(C)C[C@]21c1ccc(=O)[nH]c1C3 | 26.2 |  | 
CC1=C[C@H]2Cc3[nH]c(=O)ccc3[C@@]3(C1)[C@@H]2CCCN3CCN(C)CCN(C)CCN1CCC[C@@H]2[C@H]3C=C(C)C[C@]21c1ccc(=O)[nH]c1C3 | 3480 |  | 
CC1=C[C@H]2Cc3[nH]c(=O)ccc3[C@@]3(C1)[C@@H]2CCCN3CCN(C)CCCCCCCCN(C)CCN1CCC[C@@H]2[C@H]3C=C(C)C[C@]21c1ccc(=O)[nH]c1C3 | 20.1 |  | 
CC1=C[C@H]2Cc3[nH]c(=O)ccc3[C@@]3(C1)[C@@H]2CCCN3C(=O)CN(C)CCCCCCCCCCN(C)Cc1cccc2ccccc12 | 121 |  | 
CC1=C[C@H]2Cc3[nH]c(=O)ccc3[C@@]3(C1)[C@@H]2CCCN3C(=O)CCN(C)CCCCCCCCCCCCN(C)CCC(=O)N1CCC[C@@H]2[C@H]3C=C(C)C[C@]21c1ccc(=O)[nH]c1C3 | 23.1 | 3830 | IC50 (Butyrylcholinesterase): 88400 nM
CC1=C[C@H]2Cc3[nH]c(=O)ccc3[C@@]3(C1)[C@@H]2CCCN3C(=O)CN(C)CCCCCCCCCCCCN(C)Cc1ccccn1 | 65.8 |  | 
CC1=C[C@H]2Cc3[nH]c(=O)ccc3[C@@]3(C1)[C@@H]2CCCN3C(=O)CN(C)CCCCCCCCCCN(C)Cc1ccc(F)cc1 | 52 | 67 | IC50 (Butyrylcholinesterase): 3480 nM
CC1=C[C@H]2Cc3[nH]c(=O)ccc3[C@@]3(C1)[C@@H]2CCCN3C(=O)CN(C)CCCCCCN(C)Cc1cccc2ccccc12 | 124 |  | 
